PLAP act: human PLAP activation; P05187; activation fold at 20 µM; AID 696; 96,000 compounds, 1.2% hits; purified PLAP enzyme, luminescent substrate read-out; active compounds read high; in the data active = activation fold above about 2
Target sequence (P05187 whole entry, looked up): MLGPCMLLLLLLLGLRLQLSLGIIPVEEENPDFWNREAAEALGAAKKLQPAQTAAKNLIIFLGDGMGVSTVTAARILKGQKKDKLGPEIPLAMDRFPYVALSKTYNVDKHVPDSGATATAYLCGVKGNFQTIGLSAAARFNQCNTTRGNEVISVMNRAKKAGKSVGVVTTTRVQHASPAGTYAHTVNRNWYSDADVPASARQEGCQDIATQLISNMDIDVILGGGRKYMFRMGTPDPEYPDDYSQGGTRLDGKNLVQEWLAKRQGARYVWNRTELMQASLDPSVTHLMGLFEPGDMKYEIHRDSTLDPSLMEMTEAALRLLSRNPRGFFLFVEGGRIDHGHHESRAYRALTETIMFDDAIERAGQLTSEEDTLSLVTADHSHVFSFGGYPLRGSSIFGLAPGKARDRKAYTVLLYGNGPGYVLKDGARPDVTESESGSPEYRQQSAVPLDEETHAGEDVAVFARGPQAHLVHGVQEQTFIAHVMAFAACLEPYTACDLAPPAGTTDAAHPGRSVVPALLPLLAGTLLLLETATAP
Ecoli tolC: E. coli tolC mutant growth inhibition; growth inhibition, % at 10 µM (by protocol); AID 573; 65,000 compounds, 2.2% hits; E. coli BW25113 tolC mutant growth, OD615;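 active = growth inhibition at or above a cutoff equal to the mean over every tested compound plus 3 SD, cut at about 60% in these data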;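 note: growth measured after 20 h incubation at 37 °C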
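Assay system: tolC-deleted E. coli BW25113. Medium: kanamycin-containing LB broth (50 µg/mL). Dosing: 10 µM final, single dose. Timing: bacterial growth with compound for 20 h at 37 °C. Detection: A615 absorbance measurement. Read-out basis: growth inhibition in percent.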
AP complement: alternative pathway complement inhibition, orthogonal assay; Human serum alternative complement pathway, LPS-coated ELISA, C3 deposition; tested in compound mixtures; inhibition, % at 5 µM; 62,000 compounds, 0.08% hits; AID 1235;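 active = inhibition above 30% in each of the two pooled mixtures holding the compound, so the lower value exceeds 30%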
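Assay system: Human serum alternative complement pathway, C3 deposition on LPS-coated wells | Incubation: 1 h serum-compound exposure at 37 °C | Doses: 5 µM per compound in ten-compound mixtures | Read-out: Percent inhibition | Technique: ELISA with HRP anti-human C3 antibody, TMB substrate, absorbance 450 nm | Replication: Two pool placements per compound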
Ecoli WT expand: E. coli BW25113 growth inhibition, expanded screen; OD600 absorbance; growth inhibition, % at 100 µM; 98,000 compounds, 0.15% hits;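 active = growth inhibition above about 50% at one test dose, limit read from the data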;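 note: growth measured after 20 h incubation at 37 °C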
HePTP inh: human HePTP phosphatase inhibition. AID 521. 110,000 compounds, 0.64% hits. inhibition, % at 20 µM. P35236. recombinant HePTP phosphatase activity, OD absorbance; in the data active = inhibition above about 50%
A number is an active result; n = inactive; x = not tested or not shown. Only some compounds are listed: those with a hit (about 2.3% of all), similar ones and a draw of the others.

SMILES	PLAP act	Ecoli tolC	AP complement	Ecoli WT expand	HePTP inh
CCOC(=O)C1CCN(C(c2cccnc2)c2c(NC(=O)c3ccco3)sc(C)c2C)CC1 (centres undefined)	n	76.6	n	n	n
O=C(O)/C=C/C(=O)Nc1ccc(S(=O)(=O)N2CCCCCC2)cc1	x	x	x	x	n
O=C(c1cccs1)N(Cc1nc2sc3c(c2c(=O)[nH]1)CCCC3)C1CCCC1	n	89.5	n	n	n
COCc1[nH]nc2c1C(c1ccc(OC)c(OC)c1)C(C#N)=C(N)O2 (centres undefined)	n	n	n	n	n
COc1cccc(C(=O)Nc2ccc(Cl)c(-c3nc4cc(Cl)ccc4o3)c2)c1	x	x	x	x	n
CCS(=O)(=O)N1Cc2ccccc2CC1C(=O)OCC(=O)Nc1ccc(C)cc1 (centres undefined)	n	n	n	n	n
CCOP(C)(=O)C(c1ccccc1)N(C)S(C)(=O)=O (centres undefined)	x	x	x	x	n
COc1cccc(C(=O)/C=C/c2ccc(OC)cc2OC)c1	x	x	x	x	n
N#CC(C#N)=NNc1ccc(O)c(C(=O)O)c1	x	x	x	x	68.8
O=S(=O)(N=Nc1c(O)[nH]c2ccccc12)c1ccc(Cl)cc1	x	x	x	x	n
CCCCOC(=O)CSc1nc(N)c(C#N)c(-c2ccc(OCC)cc2)c1C#N	n	n	n	n	n
COc1ccc2[nH]c3c(=O)n(CCCCC(=O)N4CCC(C(N)=O)CC4)c(=S)[nH]c3c2c1	n	100	n	n	n
c1ccc(Nc2nc(-c3ccccn3)cs2)cc1	n	x	x	n	n
CCOc1ccc2[nH]c(=S)[nH]c2c1	n	x	x	n	x
COc1ccc(NC(=O)C(=O)N/N=C/c2cc(C)n(-c3cccc(Cl)c3Cl)c2C)c(OC)c1	2	x	x	n	x
O=C(O)CN1C(=O)/C(=C2\SC(=S)N(/N=C/c3cc([N+](=O)[O-])ccc3O)C2=O)c2ccccc21	x	x	x	x	102.3
CC1(C)COCN1S(=O)(=O)c1ccc(C(=O)Nc2nnc(-c3ccc(Cl)s3)o2)cc1	x	99.1	n	n	n
Cc1ccc(-c2cc(-c3ccccc3[N+](=O)[O-])[nH]n2)c(O)c1	2	x	x	n	x
COc1cc(/C=C(\C#N)C(=O)Nc2cccc(Cl)c2)ccc1O	x	x	x	x	n
COC(=O)c1c(C)oc2cc(Br)c(OC(C)C(=O)OC)cc12 (centres undefined)	x	x	x	x	n
COc1ccc2c(c1)CC/C2=N/OC(=O)c1cc(OC)c(OC)c(OC)c1	x	x	x	x	n
O=C(Nc1ccc2ccccc2c1)c1cc(Cl)ccc1Cl	x	x	x	x	n
CCc1nc(N2CCN(Cc3ccc4c(c3)OCO4)CC2)c2oc3ccccc3c2n1	n	x	x	n	x
CCn1c(C(=O)N2CCC(C(=O)NCCCSC3CCCCC3)CC2)cc2sccc21	n	84	n	n	n
Cc1ccc(NC2=C(Cl)C(=O)N(c3ccccc3Cl)C2=O)cc1Cl	x	x	x	x	n
SMILES	PLAP act	Ecoli tolC	AP complement	Ecoli WT expand	HePTP inh
CCOc1ccc2c(c1)n(CO)c(=S)n2CO	2.3	n	n	n	n
Cc1nnc(NC(=O)c2cc(-c3cccs3)nc3ccccc23)s1	x	x	x	x	101.8
CCOC(=O)C(CCCCCOc1ccc(F)cc1)C(=O)OCC	x	x	x	x	n
CCOCCCNC(=S)NNC(=O)CCn1nc(C)c(Br)c1C	2.9	x	x	n	x
Cc1ccc(S(=O)(=O)Cc2ccc(C(=O)NCc3ccc4c(c3)OCO4)o2)cc1	n	n	n	n	n
Cc1[nH]n(-c2ccc([N+](=O)[O-])cc2)c(=O)c1C=NCCN1CCN(C(=O)c2ccccc2)CC1	2	x	x	n	x
CCOC(=O)C(=CC1=C/C(=C/N(C)C)C(=O)O1)C(=O)OCC	x	x	x	x	80.9
C=CCc1c(C)nc(C)nc1N/N=C/c1ccccc1O	2.5	x	x	n	x
O=C(Nc1cccnc1)C(Cc1ccccc1)n1cccc1 (centres undefined)	n	n	n	n	n
Cc1cc(/C=C2/SC(=O)NC2=O)c(C)n1-c1ccc(C(C)(C)C)cc1	x	x	x	x	n
O=C(c1ccc(-c2ccccc2)cc1)N1CCN(C2CC3CCC2C3)CC1 (centres undefined)	x	x	x	x	71.4
CCC(=O)Nc1ccc(NC(=O)Cc2ccccc2)cc1	x	x	x	x	n
CC1(c2ccccc2)CC(C)(C)N(C(=O)CN2CCCCC2)c2ccccc21 (centres undefined)	x	x	x	x	n
O=C(NCCN1CCc2ccccc2C1)Nc1ccc(F)cc1	n	n	n	n	n
CCc1nc(N2CCCCC2)c2oc3ccccc3c2n1	n	100	n	n	n
Cc1ccc(N(CC(=O)N=Nc2c(O)[nH]c3ccccc23)S(=O)(=O)c2ccccc2)cc1	x	x	x	x	n
NC(=O)c1ccccc1NC(=O)c1ccccc1[N+](=O)[O-]	x	x	x	x	n
Cc1c(C(c2cc(Br)ccc2O)c2c(C)n(C)n(-c3ccccc3)c2=O)c(=O)n(-c2ccccc2)n1C	x	x	x	x	n
O=C(Nc1ccc(Cl)cc1)N1CCC(c2nc(-c3ccc(F)cc3)no2)CC1	n	71.7	n	n	n
O=S(=O)(Nc1nc2ccccc2nc1NCc1ccco1)c1cccs1	n	81.5	n	n	n
CS(=O)(=O)N(CC(=O)N1CCc2ccccc2C1)Cc1ccccc1	2.2	x	x	n	x
Cc1cccc2sc(NC(=O)CN(C)S(=O)(=O)c3ccc(Br)s3)nc12	n	92.3	n	n	n
Cc1cc(OCCCN2CCOCC2)ccc1Cl	x	x	x	x	n
COc1cccc(C(=O)Nc2cccc(-c3nnc(-c4ccccc4)o3)c2)c1	x	n	n	x	n
Cc1cccc(N/C(=N\c2nc(C)cc(C)n2)NC(=O)c2ccccc2)c1	x	x	x	x	n
SMILES	PLAP act	Ecoli tolC	AP complement	Ecoli WT expand	HePTP inh
Cc1csc(NC(=O)c2cccc(Cn3nc(C)c(Br)c3C)c2)n1	n	73	n	n	n
C/C(=N\NC(=O)C(C)Oc1ccc(Cl)cc1)c1ccccc1 (centres undefined)	x	x	x	x	n
CN1CCCN(C(=O)Cc2c(Cl)cccc2Cl)c2nc3ccccc3nc21	n	70.2	n	n	n
CCOc1ccccc1NC(=O)CN(c1ccc(C)cc1)S(=O)(=O)c1c(C)n[nH]c1C	2.1	n	n	n	n
O=C(O)c1cc(-c2cccs2)nc2ccccc12	x	x	x	x	92.5
COc1ccc(CC(=O)Nc2ccccc2NC(C)=O)cc1OC	x	x	x	x	n
COC(=O)C1=C(O)/C(=C/c2ccc(O)cc2)N=C1C	x	x	x	x	n
CCCCN(C(=O)CSc1nnc(Nc2ccc(C)c(C)c2)s1)c1c(N)n(Cc2ccccc2)c(=O)[nH]c1=O	n	x	x	n	x
CCOc1cccc(-c2nnc(NC(=O)c3ccccc3F)s2)c1	x	x	x	x	n
O=C(CN1C(=O)/C(=C\c2ccccc2F)SC1=S)Nc1cccc(C(=O)O)c1	x	x	x	x	n
COc1ccc(CCNc2nc(C)nc3c2oc2ccccc23)cc1OC	2	x	n	n	n
COc1ccc2c(c1)CCc1c(C(=O)N3CCCc4ccccc43)noc1-2	n	70.8	n	n	n
CCOC(=O)c1c(NC(=O)c2ccc(OC)cc2)sc(C(=O)Nc2cc(C(F)(F)F)ccc2Cl)c1C	x	x	x	x	n
O=C(O)CSCc1cccc([N+](=O)[O-])c1	x	x	x	x	n
